From ChEMBL document CHEMBL1144934, “Efficacious and orally bioavailable thrombin inhibitors based on a 2,5-thienylamidine at the P1 position: discovery of N-carboxymethyl-d-diphenylalanyl-l-prolyl[(5-amidino-2-thienyl)methyl]amide” (J Med Chem, 2003)
Values joined by “and” are separate entries in the source; they are usually repeats but may differ in a detail not shown here. Equal entries are not always repeated.

Legend:
[1] = Half life of compound was determined after intravenous dosing at 10 mg/kg in rat; format: ADME, organism-based; set-up: dose 10 mg/kg, route intravenous; conditions: in vivo
In short: (§1)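 Male Sprague–Dawley rats (250–300 g), femoral artery and vein cannulated under light ether anesthesia; after recovery, 10 mg/kg given via femoral vein. Arterial blood sampled at 0, 1, 5, 15, 30, 60, 90, 120, 180, 240 min, collected into heparinized tubes, deproteinized with 2 volumes methanol, centrifuged; supernatant analyzed by HPLC (0.1% TFA/acetonitrile 81:19).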

[2] = Bioavailability in rat; format: ADME, organism-based; conditions: in vivo
[3] = biological target: Prothrombin (Homo sapiens, UniProt P00734); assay: In vitro inhibition constant (Ki) against human thrombin
[4] = Clearance value was determined after intravenous dosing at 10 mg/kg in rat; format: ADME, organism-based; set-up: dose 10 mg/kg, route intravenous; conditions: in vivo; in short: as §1
[5] = Steady state volume of distribution (Vdss) was determined after intravenous dosing at 10 mg/kg in rat; format: ADME, organism-based; set-up: dose 10 mg/kg, route intravenous; conditions: in vivo, read-out: Vdss; in short: as §1
[6] = Area under curve (AUC) was determine after intravenous dosing at 10 mg/kg; format: ADME, organism-based; set-up: dose 10 mg/kg, route intravenous; conditions: in vivo
[7] = In vitro metabolic stability was determined using liver S9 fraction from monkey at initial concentration of 20 uM; format: ADME, subcellular; conditions: simiiformes, read-out: Recovery
In short: (§2)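 Liver S9 (9000g supernatant of homogenate in Tris-acetate pH 7.4, KCl, EDTA) from rat, dog, monkey (pooled, n = 2) or human (n = 2); 20 µM final compound with NADPH generating system and S9 6.72 mg/mL in 100 mM phosphate pH 7.4, 37 °C. Samples methanol-deproteinized, HPLC; recovery after 30 min reported; no-NADPH control.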

[8] = Half life of compound (t 1/2) was evaluated at 5 mg/kg after postoral dosing; format: functional, organism-based; set-up: dose 5 mg/kg
[9] = Clearance value was determined after intravenous dosing at 2.5 mg/kg; format: functional, organism-based; set-up: dose 2.5 mg/kg
[10] = test system: thrombin (Homo sapiens) & trypsin (Bos taurus); assay: Selectivity of compound was determined between thrombin and bovine trypsin
[11] = biological target: Tissue-type plasminogen activator (Homo sapiens, UniProt P00750); assay: In vitro inhibition constant (Ki) against human Tissue type plasminogen activator was determined
[12] = test system: Rattus norvegicus; assay: Ex vivo activated clotting time was measured in rat plasma at 1 mg/kg; format: functional
[13] = test system: Canis lupus familiaris; assay: Area under curve (AUC) was determine after intravenous dosing at 2.5 mg/kg in dog
[14] = test system: Canis lupus familiaris; assay: Bioavailability of compound (F %) was evaluated at 5 mg/kg in dog; format: functional, organism-based
[15] = biological target: Thrombin and coagulation factor X (Homo sapiens) (UniProt P00734+P00742); assay: Selectivity of compound was determined between thrombin and human factor Xa; format: protein assay
[16] = Steady state volume of distribution (Vdss) was evaluated at 2 mg/kg after intravenous dosing in monkey; format: functional, organism-based; set-up: dose 2 mg/kg
[17] = Half life of compound (t 1/2) was evaluated at 2.5 mg/kg after intravenous dosing; format: functional, organism-based; set-up: dose 2.5 mg/kg
[18] = Time of maximum plasma concentration of compound in monkey at 5 mg/kg was determined; format: functional, organism-based; set-up: dose 5 mg/kg
[19] = test system: Primates; assay: Bioavailability of compound(F %) was evaluated at mg/kg in Monkey; format: functional, organism-based
[20] = Area under curve (AUC) was determine after oral dosing at 20 mg/kg in monkey
[21] = Area under curve (AUC) was determine after intravenous dosing at 2 mg/kg in monkey; format: functional, organism-based; set-up: dose 2 mg/kg
[22] = organism: Rattus norvegicus; assay: Ex vivo concentration of inhibitor to double the activated clotting time was measured in rat plasma; format: functional
[23] = Half life of compound (t 1/2) was evaluated at 2 mg/kg after intravenous dosing in monkey; format: functional, organism-based; set-up: dose 2 mg/kg
[24] = organism: Homo sapiens
[25] = organism: Rattus norvegicus; assay: In vitro concentration of inhibitor to double the activated partial thromboplastin time was evaluated in rat; format: functional
In short: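 Rat plasma mixed with inhibitor and an equal volume of aPTT reagent (Platelin LS), incubated 5 min at 37 °C, then 100 μL of 25 mM CaCl2 added. Clotting time read on an automatic coagulometer. Value taken as the inhibitor concentration that doubles aPTT.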

[26] = biological target: Coagulation factor X (Homo sapiens, UniProt P00742); assay: In vitro inhibition constant (Ki) against human Coagulation factor X was determined
[27] = biological target: Trypsin (Homo sapiens, UniProt P07477+P07478+P35030); assay: In vitro inhibition constant (Ki) against human trypsin was determined; format: protein assay
[28] = Clearance was determined after intravenous dosing at 2 mg/kg in monkey; format: functional, organism-based; set-up: dose 2 mg/kg
[29] = Selectivity of compound was determined between thrombin and human plasmin
[30] = Maximal plasma concentration in monkeys after 20 mg/kg oral dose; conditions: cynomolgus monkey
[31] = biological target: Thrombin & trypsin (Homo sapiens) (UniProt P00734+P07477+P07478+P35030); assay: Selectivity of compound was determined between thrombin and human trypsin; format: protein assay
[32] = Half life of compound (t 1/2) was evaluated at 20 mg/kg after postoral dosing in monkey; format: functional, organism-based; set-up: dose 20 mg/kg
[33] = Area under curve (AUC) was determined after intravenous dosing at 10 mg/kg in rat; format: ADME, organism-based; set-up: dose 10 mg/kg, route intravenous; conditions: in vivo; in short: as §1
[34] = Selectivity of compound was determined between thrombian and human t-PA
[35] = biological target: Plasminogen (Homo sapiens, UniProt P00747); assay: In vitro inhibition constant (Ki) against human plasmin was determined
[36] = test system: Rattus norvegicus; assay: In vivo inhibition of thrombus formation in thromboplastin-induced deep vein thrombosis (DVT) rat model after iv bolus dosing at 1 mg/kg; format: functional
[37] = In vitro metabolic stability was determined using liver S9 fraction from dog at initial concentration of 20 uM; format: ADME, Canis lupus familiaris; conditions: read-out: Recovery; in short: as §2
[38] = Area under curve (AUC) was determine after postoral dosing at 5 mg/kg in dog; format: functional, organism-based; set-up: dose 5 mg/kg
[39] = biological target: T1, Serine protease 1 (Bos taurus, UniProt P00760); assay: In vitro inhibition constant (Ki) against […] trypsin was determined
T1 sequence (P00760 whole entry): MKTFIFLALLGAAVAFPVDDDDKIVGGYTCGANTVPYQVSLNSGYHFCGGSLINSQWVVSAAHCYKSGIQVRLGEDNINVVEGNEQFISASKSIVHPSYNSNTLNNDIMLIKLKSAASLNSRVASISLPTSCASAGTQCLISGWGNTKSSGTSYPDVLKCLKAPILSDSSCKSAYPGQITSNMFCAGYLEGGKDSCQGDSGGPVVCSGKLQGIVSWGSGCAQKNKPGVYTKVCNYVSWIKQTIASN

[40] = Maximal plasma concentration in dogs after 5 mg/kg oral dose; format: ADME, organism-based, Canis lupus familiaris; set-up: dose 5 mg/kg, route oral; conditions: dog
[41] = organism: Homo sapiens; assay: (§3) In vitro metabolic stability was determined using liver S9 fraction from human at initial concentration of 20 uM; format: ADME; conditions: 20 µM; in short: as §2
[42] = as §3; format: ADME; conditions: liver S9 fraction, read-out: Recovery; in short: as §2
[43] = Steady state volume of distribution (Vdss) was evaluated at 2.5 mg/kg after intravenous dosing; format: functional, organism-based; set-up: dose 2.5 mg/kg

Sequence of Tissue-type plasminogen activator (P00750 whole entry): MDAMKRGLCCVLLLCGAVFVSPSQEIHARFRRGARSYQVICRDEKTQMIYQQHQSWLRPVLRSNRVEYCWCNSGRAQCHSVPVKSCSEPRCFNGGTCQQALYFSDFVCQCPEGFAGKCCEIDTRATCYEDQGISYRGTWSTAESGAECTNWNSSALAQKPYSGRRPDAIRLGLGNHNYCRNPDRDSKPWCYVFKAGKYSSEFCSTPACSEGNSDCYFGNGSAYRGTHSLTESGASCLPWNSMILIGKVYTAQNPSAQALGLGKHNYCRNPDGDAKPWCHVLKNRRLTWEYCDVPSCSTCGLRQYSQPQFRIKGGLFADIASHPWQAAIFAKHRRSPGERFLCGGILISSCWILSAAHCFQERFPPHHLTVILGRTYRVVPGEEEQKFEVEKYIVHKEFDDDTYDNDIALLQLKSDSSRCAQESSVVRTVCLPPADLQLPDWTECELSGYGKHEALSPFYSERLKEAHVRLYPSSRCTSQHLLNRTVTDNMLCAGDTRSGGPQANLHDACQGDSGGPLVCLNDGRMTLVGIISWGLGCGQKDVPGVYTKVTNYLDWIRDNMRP
Sequence of Plasminogen (P00747 97-580 limits assumed): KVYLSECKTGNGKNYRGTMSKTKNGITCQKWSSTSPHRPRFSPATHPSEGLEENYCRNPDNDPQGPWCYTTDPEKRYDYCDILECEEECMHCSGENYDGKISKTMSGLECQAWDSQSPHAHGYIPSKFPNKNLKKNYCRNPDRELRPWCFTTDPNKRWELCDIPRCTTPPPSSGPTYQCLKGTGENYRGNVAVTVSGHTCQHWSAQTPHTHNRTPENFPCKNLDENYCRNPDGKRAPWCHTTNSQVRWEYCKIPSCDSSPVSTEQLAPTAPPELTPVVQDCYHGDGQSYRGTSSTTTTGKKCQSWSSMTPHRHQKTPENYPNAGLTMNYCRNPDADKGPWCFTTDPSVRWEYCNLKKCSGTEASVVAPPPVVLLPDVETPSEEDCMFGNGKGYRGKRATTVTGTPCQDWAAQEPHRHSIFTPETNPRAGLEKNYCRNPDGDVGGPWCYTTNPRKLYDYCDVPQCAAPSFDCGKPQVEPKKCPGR
Sequence of Plasminogen (P00747 581-810 limits assumed): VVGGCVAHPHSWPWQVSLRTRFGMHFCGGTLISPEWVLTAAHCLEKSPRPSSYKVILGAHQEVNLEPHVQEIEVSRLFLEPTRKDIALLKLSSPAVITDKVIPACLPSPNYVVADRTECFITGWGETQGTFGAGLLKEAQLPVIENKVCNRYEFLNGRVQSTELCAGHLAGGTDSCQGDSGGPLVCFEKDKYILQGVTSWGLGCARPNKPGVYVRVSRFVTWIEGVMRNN
Sequence of Coagulation factor X (P00742 41-179 limits assumed): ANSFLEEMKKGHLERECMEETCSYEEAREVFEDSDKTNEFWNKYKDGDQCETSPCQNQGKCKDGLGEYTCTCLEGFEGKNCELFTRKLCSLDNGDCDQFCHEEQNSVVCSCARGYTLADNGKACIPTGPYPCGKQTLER
Sequence of Coagulation factor X (P00742 235-488 limits assumed): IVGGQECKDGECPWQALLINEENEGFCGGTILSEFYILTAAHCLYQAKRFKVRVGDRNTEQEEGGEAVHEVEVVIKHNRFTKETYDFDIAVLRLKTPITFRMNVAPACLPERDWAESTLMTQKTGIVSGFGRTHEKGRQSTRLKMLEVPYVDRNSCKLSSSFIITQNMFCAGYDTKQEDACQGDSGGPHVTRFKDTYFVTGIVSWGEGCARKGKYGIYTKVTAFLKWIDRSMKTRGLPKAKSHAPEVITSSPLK
Sequence of Thrombin and coagulation factor X (Homo sapiens) (P00742 whole entry, looked up, other chains not shown): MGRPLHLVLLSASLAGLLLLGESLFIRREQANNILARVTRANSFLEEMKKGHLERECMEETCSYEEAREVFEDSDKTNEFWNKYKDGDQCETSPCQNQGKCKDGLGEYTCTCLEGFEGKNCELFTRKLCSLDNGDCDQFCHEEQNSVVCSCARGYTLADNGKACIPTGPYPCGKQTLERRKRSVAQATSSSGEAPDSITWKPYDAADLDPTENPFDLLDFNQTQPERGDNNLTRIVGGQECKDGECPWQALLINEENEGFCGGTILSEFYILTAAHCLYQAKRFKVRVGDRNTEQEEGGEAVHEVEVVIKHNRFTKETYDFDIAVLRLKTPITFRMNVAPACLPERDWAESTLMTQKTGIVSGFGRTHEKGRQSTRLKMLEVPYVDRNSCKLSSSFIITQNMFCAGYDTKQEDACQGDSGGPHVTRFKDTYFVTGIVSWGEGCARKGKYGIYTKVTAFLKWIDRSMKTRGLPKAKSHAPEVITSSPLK

Work on `N=C(N)c1csc(CNC(=O)[C@@H]2CCCN2C(=O)[C@H](NCC(=O)O)C(c2ccccc2)c2ccccc2)n1` yielded a half-life [1] of 50 min, a bioavailability [2] of 21% and a Ki [3] of 0.64 nM. For the same compound, the clearance [4] was 6 mL/min/kg, the Vd [5] was 0.189 L/kg and the AUC [6] was 29100 ng·h/mL.

`N=C(N)c1ccc(CNC(=O)[C@@H]2CCCN2C(=O)[C@H](NCC(=O)O)C(c2ccccc2)c2ccccc2)s1` showed a remaining at 20 µM [7] of 83%, a T1/2 [8] of 68 min and a CL (mL.min-1.kg-1) [9] of 5.9. For the same compound, the Selectivity [10] was 200, the Ki [11] was 433 nM and the ACT [12] was 12. The AUC [13] was 7620 ng·h/mL, the bioavailability [14] was 42% and the Selectivity [15] was > 10000. It also gave a half-life [1] of 47 min, a Vdss [16] of 0.23 L/kg and a T1/2 [17] of 54 min. For the same compound, the Tmax [18] was 30 min and 90 min, the bioavailability [19] was 15% and the AUC [20] was 5150 ng·h/mL. The bioavailability [2] was 43%, the AUC [21] was 3420 ng·h/mL and the “Concentration to double activated clotting time” value [22] was 0.85 µM. It also gave a T1/2 [23] of 23 min, a clearance [4] of 9.6 mL/min/kg and an APTT [24] of 0.23 µM. It also gave an APTT [25] of 0.97 µM, a Ki [26] of 2250 nM and a Ki [27] of 0.3 nM. The CL (mL.min-1.kg-1) [28] was 9.8, the Selectivity [29] was > 10000 and the Cmax [30] was 2100 ng/mL. The Selectivity [31] was 20, the T1/2 [32] was 58 min and the Vd [5] was 0.258 L/kg. The AUC [33] was 17600 ng·h/mL, the Selectivity [34] was > 10000 and the Ki [35] was 7400 nM. It also gave an inhibition in vivo at 1 mg/kg [36] of 100%, a remaining at 20 µM [37] of 99% and an AUC [38] of 6050 ng·h/mL. For the same compound, the Ki [39] was 3 nM, the Cmax [40] was 3800 ng/mL and the Recovery [41] was 95%. The remaining at 20 µM [42] was 95% and the Vdss [43] was 0.223 L/kg.
